Laboratory results as given in ChEMBL document CHEMBL5058577, “EUbOPEN Chemogenomics Library 2 (Multiplex)” (2022).

Test system: U2OS
Experiment: Multiplex assay against U2OS
Format: toxicity, cell-based
Conditions: human
Summary of the method: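 Tubulin, mitochondrial-mass and membrane-permeability phenotypes are per cents of healthy-nucleus cells. Cells were gated by CellPathfinder machine learning into Hoechst high-intensity objects or normal cells, normal cells into healthy, pyknosed or fragmented nuclei, and pyknosed cells into mitotic or apoptotic. Before that, live cells stained at seeding with Hoechst33342, BioTracker Green Microtubule Cytoskeleton Dye, MitoTracker Red and Annexin V Alexa Fluor 680 were imaged on a CQ1 microscope at 37°C and 5% CO2 after compound addition.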

[1] = 12 h, 1 µM, compound concentration 1 uM, replicate 1
[2] = 12 h, 1 µM, compound concentration 1 uM, replicate 2
[3] = 12 h, 10 µM, compound concentration 10 uM, replicate 1
[4] = 12 h, 10 µM, compound concentration 10 uM, replicate 2
[5] = 24 h, 1 µM, compound concentration 1 uM, replicate 1
[6] = 24 h, 1 µM, compound concentration 1 uM, replicate 2
[7] = 24 h, 10 µM, compound concentration 10 uM, replicate 1
[8] = 24 h, 10 µM, compound concentration 10 uM, replicate 2
[9] = 48 h, 1 µM, compound concentration 1 uM, replicate 1
[10] = 48 h, 1 µM, compound concentration 1 uM, replicate 2
[11] = 48 h, 10 µM, compound concentration 10 uM, replicate 1
[12] = 48 h, 10 µM, compound concentration 10 uM, replicate 2

For `CCCCC(=O)N(Cc1ccc(-c2ccccc2-c2nnn[nH]2)cc1)[C@H](C(=O)O)C(C)C`, the “Population Apoptotic (%)” value [1] was 85%, the “Population Fragmented Nuclei (%)” value [1] was 28% and the “Population Healthy Nuclei (%)” value [1] was 63%. The “Population Hoechst High Intensity Objects (%)” value [1] was 1%, the “Population Membrane Permeable-Phenotype (%)” value [1] was 8% and the “Population Mitochondria Different-Phenotype (%)” value [1] was 3%. The “Population Mitotic Cells (%)” value [1] was 14%, the “Population Normal (%)” value [1] was 98% and the “Population Pyknosed Nuclei (%)” value [1] was 8%. For the same molecule, the “Population Tubulin-Different-Phenotype (%)” value [1] was 4%, the “Total Cell Count” value [1] was 259 and the “Population Apoptotic (%)” value [2] was 100%. The “Population Fragmented Nuclei (%)” value [2] was 15%, the “Population Healthy Nuclei (%)” value [2] was 79% and the “Population Hoechst High Intensity Objects (%)” value [2] was 3%. For the same molecule, the “Population Membrane Permeable-Phenotype (%)” value [2] was 9%, the “Population Mitochondria Different-Phenotype (%)” value [2] was 5% and the “Population Mitotic Cells (%)” value [2] was 0%. For the same molecule, the “Population Normal (%)” value [2] was 96%, the “Population Pyknosed Nuclei (%)” value [2] was 4% and the “Population Tubulin-Different-Phenotype (%)” value [2] was 2%. For the same molecule, the “Total Cell Count” value [2] was 130, the “Population Apoptotic (%)” value [3] was 75% and the “Population Fragmented Nuclei (%)” value [3] was 35%. The “Population Healthy Nuclei (%)” value [3] was 55%, the “Population Hoechst High Intensity Objects (%)” value [3] was 1% and the “Population Membrane Permeable-Phenotype (%)” value [3] was 3%. The “Population Mitochondria Different-Phenotype (%)” value [3] was 2%, the “Population Mitotic Cells (%)” value [3] was 25% and the “Population Normal (%)” value [3] was 98%. The “Population Pyknosed Nuclei (%)” value [3] was 9%, the “Population Tubulin-Different-Phenotype (%)” value [3] was 2% and the “Total Cell Count” value [3] was 218. For the same molecule, the “Population Fragmented Nuclei (%)” value [4] was 24%, the “Population Healthy Nuclei (%)” value [4] was 71% and the “Population Hoechst High Intensity Objects (%)” value [4] was 0%. For the same molecule, the “Population Membrane Permeable-Phenotype (%)” value [4] was 1%, the “Population Normal (%)” value [4] was 99% and the “Population Pyknosed Nuclei (%)” value [4] was 3%. The “Population Tubulin-Different-Phenotype (%)” value [4] was 0%, the “Total Cell Count” value [4] was 108 and the “Population Apoptotic (%)” value [5] was 86%. The “Population Fragmented Nuclei (%)” value [5] was 23%, the “Population Healthy Nuclei (%)” value [5] was 68% and the “Population Hoechst High Intensity Objects (%)” value [5] was 2%. For the same molecule, the “Population Membrane Permeable-Phenotype (%)” value [5] was 5%, the “Population Mitochondria Different-Phenotype (%)” value [5] was 3% and the “Population Mitotic Cells (%)” value [5] was 13%. The “Population Normal (%)” value [5] was 97%, the “Population Pyknosed Nuclei (%)” value [5] was 7% and the “Population Tubulin-Different-Phenotype (%)” value [5] was 2%. The “Total Cell Count” value [5] was 289, the “Population Apoptotic (%)” value [6] was 83% and the “Population Fragmented Nuclei (%)” value [6] was 10%. The “Population Healthy Nuclei (%)” value [6] was 77%, the “Population Hoechst High Intensity Objects (%)” value [6] was 6% and the “Population Membrane Permeable-Phenotype (%)” value [6] was 9%. For the same molecule, the “Population Mitochondria Different-Phenotype (%)” value [6] was 6%, the “Population Mitotic Cells (%)” value [6] was 16% and the “Population Normal (%)” value [6] was 93%. The “Population Pyknosed Nuclei (%)” value [6] was 12%, the “Population Tubulin-Different-Phenotype (%)” value [6] was 7% and the “Total Cell Count” value [6] was 158. The “Population Apoptotic (%)” value [7] was 82%, the “Population Fragmented Nuclei (%)” value [7] was 31% and the “Population Healthy Nuclei (%)” value [7] was 59%. The “Population Hoechst High Intensity Objects (%)” value [7] was 2%, the “Population Membrane Permeable-Phenotype (%)” value [7] was 3% and the “Population Mitochondria Different-Phenotype (%)” value [7] was 2%. The “Population Mitotic Cells (%)” value [7] was 17%, the “Population Normal (%)” value [7] was 97% and the “Population Pyknosed Nuclei (%)” value [7] was 8%. The “Population Tubulin-Different-Phenotype (%)” value [7] was 2%, the “Total Cell Count” value [7] was 272 and the “Population Apoptotic (%)” value [8] was 84%. For the same molecule, the “Population Fragmented Nuclei (%)” value [8] was 22%, the “Population Healthy Nuclei (%)” value [8] was 67% and the “Population Hoechst High Intensity Objects (%)” value [8] was 0%. The “Population Membrane Permeable-Phenotype (%)” value [8] was 4%, the “Population Mitochondria Different-Phenotype (%)” value [8] was 8% and the “Population Mitotic Cells (%)” value [8] was 15%. For the same molecule, the “Population Normal (%)” value [8] was 100%, the “Population Pyknosed Nuclei (%)” value [8] was 9% and the “Population Tubulin-Different-Phenotype (%)” value [8] was 6%. For the same molecule, the “Total Cell Count” value [8] was 135, the “Population Apoptotic (%)” value [9] was 86% and the “Population Fragmented Nuclei (%)” value [9] was 17%. For the same molecule, the “Population Healthy Nuclei (%)” value [9] was 75%, the “Population Hoechst High Intensity Objects (%)” value [9] was 2% and the “Population Membrane Permeable-Phenotype (%)” value [9] was 5%. For the same molecule, the “Population Mitochondria Different-Phenotype (%)” value [9] was 3%, the “Population Mitotic Cells (%)” value [9] was 13% and the “Population Normal (%)” value [9] was 97%. For the same molecule, the “Population Pyknosed Nuclei (%)” value [9] was 7%, the “Population Tubulin-Different-Phenotype (%)” value [9] was 2% and the “Total Cell Count” value [9] was 397. The “Population Apoptotic (%)” value [10] was 85%, the “Population Fragmented Nuclei (%)” value [10] was 20% and the “Population Healthy Nuclei (%)” value [10] was 68%. The “Population Hoechst High Intensity Objects (%)” value [10] was 3%, the “Population Membrane Permeable-Phenotype (%)” value [10] was 7% and the “Population Mitotic Cells (%)” value [10] was 15%. The “Population Normal (%)” value [10] was 96%, the “Population Pyknosed Nuclei (%)” value [10] was 10% and the “Population Tubulin-Different-Phenotype (%)” value [10] was 3%. The “Total Cell Count” value [10] was 201, the “Population Apoptotic (%)” value [11] was 83% and the “Population Fragmented Nuclei (%)” value [11] was 22%. The “Population Healthy Nuclei (%)” value [11] was 70%, the “Population Hoechst High Intensity Objects (%)” value [11] was 1% and the “Population Membrane Permeable-Phenotype (%)” value [11] was 6%. For the same molecule, the “Population Mitochondria Different-Phenotype (%)” value [11] was 2%, the “Population Mitotic Cells (%)” value [11] was 16% and the “Population Normal (%)” value [11] was 98%. The “Population Pyknosed Nuclei (%)” value [11] was 7%, the “Population Tubulin-Different-Phenotype (%)” value [11] was 2% and the “Total Cell Count” value [11] was 347. For the same molecule, the “Population Apoptotic (%)” value [12] was 87%, the “Population Fragmented Nuclei (%)” value [12] was 21% and the “Population Healthy Nuclei (%)” value [12] was 60%. For the same molecule, the “Population Hoechst High Intensity Objects (%)” value [12] was 4%, the “Population Membrane Permeable-Phenotype (%)” value [12] was 4% and the “Population Mitochondria Different-Phenotype (%)” value [12] was 3%. For the same molecule, the “Population Mitotic Cells (%)” value [12] was 12%, the “Population Normal (%)” value [12] was 95% and the “Population Pyknosed Nuclei (%)” value [12] was 17%. The “Population Tubulin-Different-Phenotype (%)” value [12] was 6% and the “Total Cell Count” value [12] was 188.
